Bioassay records: PubChem BioAssay, Broad Institute
PAX8 inh HTS – lowers PAX8-driven luciferase in RMG-I cells | 360,000 compounds, 1.2% hits | RMG-I TPO-luciferase reporter, SteadyGlo, 24 h | inhibition, % at 12.6 µM;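 active = mean replicate inhibition at least 60% with every replicate also reaching 60%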;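 note: luciferase light reporting Pax8 driven TPO promoter activity; plate controls were median of neutral control wells for no effect and mitoxantrone controls for full effect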
LMP1 NFkB inh – inhibitors of Epstein-Barr LMP1-induced NF-kappaB reporter; LMP1-induced NF-kappaB luciferase reporter cells, luminescence; inhibition, % at 12.5 µM; 350,000 compounds, 0.69% hits; in the data active = inhibition above about 41%;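 note: 0% = neutral control wells and 100% = reference inhibitor control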
EWS-Fli block – inhibitors of EWS/Fli oncoprotein transcriptional activity; A673 NR0B1-luciferase reporter, viability-normalised; inhibition, % at 12.6 µM; 350,000 compounds, 0.67% hits; AID 651661;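 active = mean inhibition of at least 50% after viability correction, with every replicate also passing that limit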;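 note: firefly luciferase signal divided by Alamar Blue viability fluorescence both relative to DMSO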
FN deposit inh – fibronectin deposition inhibition; AH1F fibroblasts, Alexa488-fibronectin deposition fluorescence, overnight; inhibition, % at 12.6 µM; 350,000 compounds, 0.086% hits;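 active = mean inhibition across replicates of 30% or more, regardless of how many single replicates reach that level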;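 note: positive control wells lacked labelled fibronectin entirely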
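Material – AH1F fibroblast monolayer, labelled fibronectin deposition · Reagent – labelled fibronectin 24 nM · Timing – 1 h adhesion, overnight exposure · Measured by – fluorescence at 485 nm excitation, 525 nm emission · Read-out – inhibition of fibronectin deposition signal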
Shn3 3UTR inh – inhibitors of Schnurri-3 3'UTR reporter in osteoblasts | Clone20 osteoblast Shn3 3'UTR firefly luciferase, 24 h | inhibition, % at 12.5 µM | 360,000 compounds, 0.52% hits;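 active = mean inhibition of at least 75% with every replicate also reaching 75%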;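 note: 0% = median of neutral control wells and 100% = pilot-screen positive control compound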
aSyn 5UTR inh – 5' untranslated region of α-synuclein, MLPCN primary screen; 300,000 compounds, 0.82% hits; alpha-synuclein 5'UTR reporter, inhibitor activity; inhibition, % (tested at 7.5 µM); AID 1813; in the data active = inhibition above about 60%;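 note: H4 neuroglioblastoma cells stably carrying SNCA 5'UTR luciferase fusion; 0% = DMSO wells and 100% = positive control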
Active calls of the source: *; ? = inconclusive; nt = not tested or not shown; ! = repeats disagree. Most compounds without a hit are left out; they make up all but 2.1% or so of the library.

SMILES	PAX8 inh HTS	LMP1 NFkB inh	EWS-Fli block	FN deposit inh	Shn3 3UTR inh	aSyn 5UTR inh
N#C/C(=C\C=C\c1ccccc1[N+](=O)[O-])C(=O)NCc1ccccc1	65.2*	-82.1	41.6	7.8	-18.5	-291.5
COc1cc2c(c(OC)c1OC)-c1ccc(NC(=O)c3ccc(F)cc3)c(=O)cc1[C@@H](NC(C)=O)CC2	0.3	4.5	42.9	0.9	13.5	-25.9
COC(=O)C1=C(C)N(Cc2cccc(C(F)(F)F)c2)C(=NCc2ccc3c(c2)OCO3)NC1c1cccc(F)c1 (stereo unspecified)	65.0*	nt	45.4	-0.6	nt	nt
O=C(NCC1CC1)[C@@H]1[C@@H](CO)[C@@H]2Cn3c(cccc3=O)[C@H]1N2C(=O)c1ccccc1	-0.3	nt	-6.3	nt	nt	nt
O=C1CCC(c2ccccc2)c2ccccc21 (stereo unspecified)	7.1	nt	-5.4	-7.6	-19.7	9.7
O=C(Cc1ccccc1)NCc1cccnc1	7.6	-8.4	0.3	11.5	-7.0	2.0
CS(=O)(=O)Nc1ccc2c(c1)[C@@H]1C[C@H](CC(=O)NCc3ccc(Oc4ccccc4)cc3)O[C@H](CO)[C@@H]1O2	12.4	nt	6.4	-0.8	nt	nt
Cc1ccc(S(=O)(=O)Nc2ccc3c(c2)CC(=O)N([C@@H](C)CO)C[C@H](C)[C@@H](CN(C)Cc2ccc4c(c2)OCO4)O3)cc1	10.4	nt	3.0	nt	nt	nt
C[C@H]1CCCCO[C@H](CN(C)C(=O)Nc2ccc3c(c2)OCO3)[C@@H](C)CN([C@@H](C)CO)C(=O)c2cc(NC(=O)Nc3ccc(F)cc3)ccc2O1	32.3	nt	-1.0	nt	nt	nt
Cc1cc(C)c(S(=O)(=O)/N=C2\C=C(NS(=O)(=O)c3ccccc3)C(=O)c3ccccc32)c(C)c1	24.1	-0.1	nt	18.4	9.2	34.2
Cc1ccccc1-c1ccc(C2[C@@H]3CN(C(=O)c4ccc(F)cc4)C[C@H]2N3)cc1 (stereo partly specified)	65.0*!	nt	-3.3	2.1	nt	nt
COc1ccccc1-c1csc2ncnc(Sc3nnnn3C)c12	18.4	5.9	9.9	8.2	13.2	nt
Cc1ccc(S(=O)(=O)Nc2ccc3c(c2)CC(=O)N([C@H](C)CO)C[C@H](C)[C@H](CN(C)C(=O)Nc2c(C)noc2C)O3)cc1	-0.3	nt	-2.4	nt	nt	nt
O=C(C[C@@H]1C[C@@H]2c3cc(NS(=O)(=O)c4ccc(F)cc4)ccc3O[C@@H]2[C@H](CO)O1)NCc1ccc(Oc2ccccc2)cc1	55.7	nt	24.9	4.4	48.5	nt
COC(=O)C(NS(=O)(=O)c1ccc(N2CCCC2=O)cc1)c1ccccc1 (stereo unspecified)	7.2	66.6*	nt	nt	6.8	-7.4
C[C@@H]1CN([C@H](C)CO)C(=O)c2cc(-c3ccccc3)cnc2O[C@@H]1CN(C)C(=O)c1cccnc1	13.6	nt	2.7	-0.4	nt	nt
C[C@H](CO)N1C[C@H](C)[C@H](CN(C)S(=O)(=O)c2ccccc2)Oc2ccc(N(C)C)cc2CC1=O	-8.9	nt	nt	nt	nt	nt
COC(=O)c1ccc2c(c1)C(C)(C)C(/C=C/c1ccc(OC)c(OC)c1OC)=[N+]2C	nt	39.1	nt	nt	88.4*	101.6*
CCOC(=O)N1CCN(C(=O)C(C)N(c2ccc(Oc3ccccc3)cc2)S(C)(=O)=O)CC1 (stereo unspecified)	nt	9.2	nt	nt	36.2	4.9
O=C(Nc1ccc(CN2CCOCC2)cc1)c1cc2ccccn2n1	8.9	?	56.0*	1.1	43.6	71.7*
Oc1c(C(Nc2ccccn2)c2ccccn2)ccc2cccnc12 (stereo unspecified)	37.0	31.6	nt	7.3	84.1	54.3
C[C@@H]1CN([C@@H](C)CO)C(=O)c2cc(NC(=O)Nc3cccc4ccccc34)ccc2O[C@@H](C)CCCCO[C@@H]1CN(C)Cc1ccccc1	25.0	nt	16.1	2.9	nt	nt
COc1ccc(O)c(C(c2c(C)[nH][nH]c2=O)c2c(C)[nH][nH]c2=O)c1	96.7*	12.0	10.1	2.1	23.3	-8.3
CCC(=O)N[C@@H]1CC[C@@H](CC(=O)OC)O[C@H]1CO	-6.6	nt	-8.2	nt	nt	nt
O=C(Nc1nc(-c2ccccn2)cs1)c1ccc([N+](=O)[O-])o1	79.8*	1.1	0.2	15.2	87.7*	-32.3
SMILES	PAX8 inh HTS	LMP1 NFkB inh	EWS-Fli block	FN deposit inh	Shn3 3UTR inh	aSyn 5UTR inh
Cc1ccc(CN2C(=O)c3ccccc3C2c2nnnn2-c2ccc3c(c2)OCCO3)cc1 (stereo unspecified)	26.4	nt	-0.1	nt	nt	nt
Cc1cc(N/N=C/c2ccc(O)cc2O)nc(-c2ccccc2O)n1	nt	-1.9	nt	nt	20.4	74.6*
CO[C@H]1CN(C)C(=O)c2cc(NC(C)=O)ccc2OC[C@@H](C)N(C(=O)CN2CCOCC2)C[C@H]1C	nt	nt	-6.7	30.6*	nt	nt
NC(=O)CC(NC(=O)c1ccccc1)c1ccc(N2CCC(Cc3ccccc3)CC2)c([N+](=O)[O-])c1 (stereo unspecified)	11.8	17.7	21.8	0.3	91.4*	28.2
C[C@H](CO)N1C[C@H](C)[C@H](CN(C)C(=O)NC2CCCCC2)OCCCC[C@H](C)Oc2ccc(NC(=O)Nc3ccc(C(F)(F)F)cc3)cc2C1=O	93.3*	nt	6.1	nt	nt	nt
COc1cc(/C=N/NC(=O)CC2(C)OCCO2)cc(Br)c1O	6.1	5.9	nt	0.4	9.3	13.1
COc1ccc(OCCN(C)Cc2c(O)ccc3ccccc23)cc1	62.0*	-7.0	8.2	16.2	15.8	-3.2
c1ccc(-c2noc(-c3ccc4c(c3)OCO4)n2)nc1	nt	77.7*	nt	nt	75.4	90.6*
CC(C)c1ccc(NC(=O)Nc2nc(C(N)c3ccccc3)cs2)cc1 (stereo unspecified)	-8.2	nt	1.4	-3.5	92.8*	nt
COc1ccc(S(=O)(=O)Nc2ccc3c(c2)C(=O)N([C@H](C)CO)C[C@@H](C)[C@H](CN(C)S(=O)(=O)c2ccc(Cl)cc2)OCCCC[C@H](C)O3)cc1	83.2*	nt	16.9	2.7	nt	nt
C[C@H](CO)N1C[C@H](C)[C@H](CN(C)C(=O)CCC(F)(F)F)OCCCC[C@H](C)Oc2ccc(NC(=O)CCCN(C)C)cc2C1=O	-10.5	nt	-14.3	-0.2	nt	nt
C[C@@H]1CN([C@H](C)CO)S(=O)(=O)c2ccc(-c3ccc(C#N)cc3)cc2O[C@@H]1CN(C)Cc1cccc(F)c1	85.8*	nt	23.5	nt	nt	nt
Cc1ccc(CSc2nc3ccccc3cc2C=O)cc1	nt	16.7	nt	nt	-3.6	93.4*
COc1ccccc1S(=O)(=O)N[C@H]1CC[C@@H](CC(=O)N2CCN(C)CC2)O[C@H]1CO	11.1	nt	4.0	7.5	nt	nt
COc1ccc(CNC(=O)N(C)C[C@H]2OCc3ccccc3-c3c(n(C)c4ccccc34)C(=O)N([C@@H](C)CO)C[C@@H]2C)cc1	50.8	nt	-8.8	nt	nt	nt
COc1ccc(C(=O)OCC(=O)Nc2sccc2C(N)=O)cc1OC	-9.8	13.5	-18.0	-3.1	-9.1	-12.4
CCN1CCN(Cc2ccc(NC(=O)c3cc(NC(=O)c4cncc(-c5ccc(C#N)cc5)c4)cc(OC)c3)cc2C(F)(F)F)CC1	108.0*	-25.4	48.1	10.3	97.8*	13.7
COc1ccc(-c2cnc(NCc3cc4c(cc3[N+](=O)[O-])OCO4)n2C)cc1	-14.1	66.2*	nt	4.7	17.2	6.8
O=C(Cc1ccccn1)NCC[C@@H]1CC[C@@H](NC(=O)Nc2ccc(C(F)(F)F)cc2)[C@H](CO)O1	15.1	nt	-10.6	7.3	nt	nt
COc1cccc2c1C(=N)c1c(O)c3c(c(O)c1C2=O)CC(O)(C(C)=O)CC3OC1CC(N)C(O)C(C)O1 (stereo unspecified)	nt	52.9*	nt	nt	91.6*	nt
CCN1CCN(CCCNC(=O)c2ccc(/C=C3/Oc4ccccc4N(Cc4cccc(C)c4)C3=O)cc2)CC1	nt	-0.9	nt	nt	3.0	101.4*
